Measured values from ChEMBL document CHEMBL1140034, “Conformationally constrained analogues of diacylglycerol. 30. An investigation of diacylglycerol-lactones containing heteroaryl groups reveals compounds with high selectivity for Ras guanyl nucleotide-releasing proteins” (J Med Chem, 2008).

Key:
[1] = target: Protein kinase C alpha type (Homo sapiens, UniProt P17252); assay: Displacement of [3H]PDBu from human recombinant PKCalpha expressed in Escherichia coli […] (DE3)
Method in brief: (§1)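 Competition binding: displacement of bound [20-3H]phorbol 12,13-dibutyrate from recombinant PKC alpha or RasGRP3 measured in the presence of phosphatidylserine. IC50 obtained by fitting data points to the theoretical competition curve; Ki calculated from the corresponding IC50.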

[2] = Lipophilicity, SlogP of the compound; format: physicochemical; details: octanol/water
[3] = Ratio of Ki for human recombinant PKCalpha to RasGRP3
Method in brief: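 Ki values for PKC alpha and RasGRP3 each come from [20-3H]PDBu displacement from the recombinant protein in the presence of phosphatidylserine, with IC50 fitted to the theoretical competition curve and converted to Ki. The ratio is Ki(PKC alpha)/Ki(RasGRP3).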

[4] = target: T1, Ras guanyl-releasing protein 3 (Homo sapiens, UniProt Q8IV61); assay: Displacement of [3H]PDBu from RasGRP3 expressed in cells; format: cell-based; method in brief: as §1
T1 sequence (Q8IV61 whole entry): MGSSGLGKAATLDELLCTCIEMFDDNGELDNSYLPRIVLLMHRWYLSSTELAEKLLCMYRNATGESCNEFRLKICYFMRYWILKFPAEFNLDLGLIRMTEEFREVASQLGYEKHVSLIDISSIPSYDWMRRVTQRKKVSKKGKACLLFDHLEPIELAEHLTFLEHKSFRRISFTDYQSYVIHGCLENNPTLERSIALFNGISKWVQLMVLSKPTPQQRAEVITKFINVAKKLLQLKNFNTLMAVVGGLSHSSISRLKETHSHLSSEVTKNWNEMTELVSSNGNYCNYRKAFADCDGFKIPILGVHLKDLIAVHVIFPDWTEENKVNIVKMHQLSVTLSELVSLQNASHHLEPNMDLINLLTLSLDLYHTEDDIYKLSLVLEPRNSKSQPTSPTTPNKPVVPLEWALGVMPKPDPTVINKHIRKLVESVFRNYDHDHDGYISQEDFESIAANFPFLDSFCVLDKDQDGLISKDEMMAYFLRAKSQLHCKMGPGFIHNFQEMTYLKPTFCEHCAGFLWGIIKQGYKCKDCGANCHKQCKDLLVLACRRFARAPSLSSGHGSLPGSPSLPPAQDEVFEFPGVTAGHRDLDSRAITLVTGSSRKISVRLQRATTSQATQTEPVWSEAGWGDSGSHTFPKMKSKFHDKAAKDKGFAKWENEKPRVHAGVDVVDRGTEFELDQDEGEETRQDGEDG

| Compound | Ki [1] | logP [2] | Ratio Ki [3] | Ki [4] |
| --- | --- | --- | --- | --- |
| CCCC(CCC)C(=O)OCC1(CO)C/C(=C\c2ccccn2)C(=O)O1 (centres undefined) | 0.0863 µM | 2.9 | 119 | 0.00072 µM |
| CN(C)c1ccc(C(=O)OCC2(CO)C/C(=C\c3cnc4ccccc4c3)C(=O)O2)cc1 (centres undefined) | 0.755 µM | 3.22 | 6 | 0.137 µM |
| CN(C)c1ccc(C(=O)OCC2(CO)C/C(=C\c3cn(C)c4ccccc34)C(=O)O2)cc1 (centres undefined) | 0.174 µM | 3.22 | 47 | 0.0037 µM |
| CCCC(CCC)C(=O)OCC1(CO)C/C(=C/c2ccncc2)C(=O)O1 (centres undefined) | 0.87 µM | 2.9 | 20 | 0.044 µM |
| CCCC(CCC)C(=O)OCC1(CO)C/C(=C/c2ccc3ccccc3n2)C(=O)O1 (centres undefined) | 0.0788 µM | 4.06 | 17 | 0.0046 µM |
| CN(C)c1ccc(C(=O)OCC2(CO)C/C(=C\c3cccnc3)C(=O)O2)cc1 (centres undefined) | 0.79 µM | 2.07 | 13 | 0.059 µM |
| CCCC(CCC)C(=O)OCC1(CO)C/C(=C\c2cn(C)c3ccccc23)C(=O)O1 (centres undefined) | 0.0297 µM | 4.36 | 165 | 0.00018 µM |
| COc1ccc(C(=O)OCC2(CO)C/C(=C/c3cccnc3)C(=O)O2)cc1 (centres undefined) | 21.2 µM | 2.01 | 4 | 5.5 µM |
| CN(C)c1ccc(C(=O)OCC2(CO)C/C(=C\c3ccc([N+](=O)[O-])cc3)C(=O)O2)cc1 (centres undefined) | 0.343 µM |  | 90 |  |
| COc1ccc(C(=O)OCC2(CO)C/C(=C\c3ccccn3)C(=O)O2)cc1 (centres undefined) | 1.13 µM | 2.01 | 32 | 0.0358 µM |
| COc1ccc(C(=O)OCC2(CO)C/C(=C\c3cn(C)c4ccccc34)C(=O)O2)cc1 (centres undefined) | 0.212 µM | 3.46 | 64 | 0.0033 µM |
| CN(C)c1ccc(C(=O)OCC2(CO)C/C(=C\c3ccncc3)C(=O)O2)cc1 (centres undefined) | 1.11 µM | 2.07 | 19 | 0.054 µM |
| CN(C)c1ccc(C(=O)OCC2(CO)C/C(=C/c3cnc4ccccc4c3)C(=O)O2)cc1 (centres undefined) | 4.88 µM | 3.22 | 3 | 1.41 µM |
| CC(C)CC(CC(=O)OCC1(CO)C/C(=C\c2ccccn2)C(=O)O1)CC(C)C (centres undefined) | 0.0046 µM | 3.78 |  | 0.0002 µM |
| COc1ccc(C(=O)OCC2(CO)C/C(=C/c3ccncc3)C(=O)O2)cc1 (centres undefined) | 25.4 µM | 2.01 | 7 | 3.66 µM |
| CCCC(CCC)C(=O)OCC1(CO)C/C(=C\c2cnc3ccccc3c2)C(=O)O1 (centres undefined) | 0.0138 µM | 4.06 | 27 | 0.00052 µM |
| CCCC(CCC)C(=O)OCC1(CO)C/C(=C/c2cccnc2)C(=O)O1 (centres undefined) | 3.27 µM | 2.9 | 5 | 0.67 µM |
| CCCC(CCC)C(=O)OCC1(CO)C/C(=C\c2ccncc2)C(=O)O1 (centres undefined) | 0.627 µM | 2.9 | 45 | 0.0138 µM |

More lines, in order of falling Ki [1], values ahead:

| Ki [1] | logP [2] | Ratio Ki [3] | Ki [4] | Compound |
| --- | --- | --- | --- | --- |
| 34.1 µM | 2.07 | 20 | 1.97 µM | CN(C)c1ccc(C(=O)OCC2(CO)C/C(=C/c3cccnc3)C(=O)O2)cc1 (centres undefined) |
| 33.2 µM | 2.07 | 14 | 2.36 µM | CN(C)c1ccc(C(=O)OCC2(CO)C/C(=C/c3ccncc3)C(=O)O2)cc1 (centres undefined) |
| 27.1 µM | 2.01 | 11 | 2.47 µM | COc1ccc(C(=O)OCC2(CO)C/C(=C/c3ccccn3)C(=O)O2)cc1 (centres undefined) |
| 15.8 µM | 3.22 | 8 | 2.04 µM | CN(C)c1ccc(C(=O)OCC2(CO)C/C(=C/c3ccc4ccccc4n3)C(=O)O2)cc1 (centres undefined) |
| 5.1 µM | 3.16 | 6 | 0.907 µM | COc1ccc(C(=O)OCC2(CO)C/C(=C/c3cnc4ccccc4c3)C(=O)O2)cc1 (centres undefined) |
| 2.94 µM | 3.16 | 2 | 1.39 µM | COc1ccc(C(=O)OCC2(CO)C/C(=C/c3ccc4ccccc4n3)C(=O)O2)cc1 (centres undefined) |
| 1.45 µM | 2.01 | 27 | 0.0542 µM | COc1ccc(C(=O)OCC2(CO)C/C(=C\c3ccncc3)C(=O)O2)cc1 (centres undefined) |
| 1.37 µM | 2.9 | 16 | 0.083 µM | CCCC(CCC)C(=O)OCC1(CO)C/C(=C/c2ccccn2)C(=O)O1 (centres undefined) |
| 1.02 µM | 2.07 | 43 | 0.0238 µM | CN(C)c1ccc(C(=O)OCC2(CO)C/C(=C\c3ccccn3)C(=O)O2)cc1 (centres undefined) |
| 0.81 µM | 2.01 | 10 | 0.081 µM | COc1ccc(C(=O)OCC2(CO)C/C(=C\c3cccnc3)C(=O)O2)cc1 (centres undefined) |
| 0.177 µM | 4.06 | 5 | 0.0322 µM | CCCC(CCC)C(=O)OCC1(CO)C/C(=C/c2cnc3ccccc3c2)C(=O)O1 (centres undefined) |
| 0.15 µM | 3.22 | 14 | 0.011 µM | CN(C)c1ccc(C(=O)OCC2(CO)C/C(=C\c3ccc4ccccc4n3)C(=O)O2)cc1 (centres undefined) |
| 0.144 µM | 3.16 | 8 | 0.0174 µM | COc1ccc(C(=O)OCC2(CO)C/C(=C\c3cnc4ccccc4c3)C(=O)O2)cc1 (centres undefined) |
| 0.136 µM |  | 20 | 0.0067 µM | COc1ccc(C(=O)OCC2(CO)C/C(=C\c3ccc([N+](=O)[O-])cc3)C(=O)O2)cc1 (centres undefined) |
| 0.132 µM | 3.16 | 16 | 0.0082 µM | COc1ccc(C(=O)OCC2(CO)C/C(=C\c3ccc4ccccc4n3)C(=O)O2)cc1 (centres undefined) |
| 0.076 µM | 2.9 | 47 | 0.0016 µM | CCCC(CCC)C(=O)OCC1(CO)C/C(=C\c2cccnc2)C(=O)O1 (centres undefined) |
| 0.0519 µM | 4.06 | 31 | 0.0017 µM | CCCC(CCC)C(=O)OCC1(CO)C/C(=C\c2ccc3ccccc3n2)C(=O)O1 (centres undefined) |
| 0.0148 µM | 5.24 |  | 0.0007 µM | CC(C)CC(CC(=O)OCC1(CO)C/C(=C\c2cn(C)c3ccccc23)C(=O)O1)CC(C)C (centres undefined) |
